Reference: ChEMBL document CHEMBL1629705, “PSI-7851, a pronucleotide of beta-D-2'-deoxy-2'-fluoro-2'-C-methyluridine monophosphate, is a potent and pan-genotype inhibitor of hepatitis C virus replication” (Antimicrob Agents Chemother, 2010)
pEC50, pIC50: −log10 of the molar value.

Tests used:
West Nile virus = assay: Antiviral activity against West Nile virus New York by neutral red assay; assay type: functional, organism-based
Hepatitis C virus [1] = assay: Antiviral activity against Hepatitis C virus Con1 infected in human lunet cells assessed as inhibition of viral RNA replication after 4 days by luciferase reporter gene assay; assay type: functional, organism-based, Hepacivirus hominis; details: 96 h
Procedure, shortened: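 Genotype 1b Con1 subgenomic replicon cells (ET-lunet, 3,000 cells/well, firefly luciferase ET replicon; clone A, 1,500 cells/well) incubated 4 days with serially diluted compound. Replication read by luciferase luminescence and/or real-time RT-PCR.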

[2] = Cytotoxicity against human HepAD38 cells; assay type: cell-based
Influenza A virus [3] = assay: Antiviral activity against Influenza A virus (A/Viet Nam/1203/2004(H5N1)) infected in HFF by neutral red assay; assay type: functional, organism-based
Hepatitis C virus [4] = assay: Antiviral activity against Hepatitis C virus H77; assay type: functional, organism-based, Hepacivirus hominis; details: genotype 1a H77
[5] = test system: Human immunodeficiency virus; assay: Antiviral activity against HIV infected in human HeLaP4 cells by beta-galactosidase-based reporter gene assay; assay type: functional, organism-based; details: Human immunodeficiency virus 1, HeLaP4
Procedure, shortened: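 P4 cells (HeLa expressing CD4/CXCR4 with HIV-1 LTR-driven LacZ), 10,000 cells/well, incubated overnight at 37°C, 5% CO2. Compound added 4 h before infection with HIV NL4-3 (4 ng/well p24-equivalent) plus DEAE-dextran 20 μg/ml. Incubated further 40–42 h. Beta-galactosidase read by luminescence; percent inhibition versus no-drug wells.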

Influenza A virus [6] = assay: Antiviral activity against Influenza A virus (A/Brisbane/59/2007 (H1N1)) infected in HFF by neutral red assay; assay type: functional, organism-based
Hepatitis C virus [7] = assay: Antiviral activity against Hepatitis C virus harboring NS5B polymerase S96T/N142T mutant gene infected in human lunet cells by luciferase-based replicon assay; assay type: functional, Hepacivirus hominis
Procedure, shortened: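 ET-lunet cells with the ET genotype 1b replicon, wild-type or S96T/N142T (ET replicon with these mutations electroporated into Lunet cells, selected in 0.2 mg/ml G418). 3,000 cells/well, 4 days with serially diluted compound. Firefly luciferase luminescence read-out; EC90 from dose–response.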

[8] = Inhibition of Hepatitis C virus genotype 4a recombinant NS5B polymerase after 3 hrs by phosphor imaging; set-up: species or system Hepatitis C virus subtype 4a
Procedure, shortened: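 C-terminal Δ21-truncated NS5B: 1b Con1 and 2a JFH-1 expressed in E. coli; 3a and 4a cloned from patient serum. Mix: 1 μM each NTP, [α-32P]UTP, 20 ng/μl genotype 1b(−) IRES RNA template, 40 ng/μl enzyme, 1 mM MgCl2, 0.75 mM MnCl2, 2 mM DTT, 50 mM HEPES pH 7.5. Run at 27°C: 30 min (1b, 2a) or 3 h (3a, 4a). EDTA quench, products on membrane read by phosphorimager. Duplicates; IC50 calculated.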

[9] = biological target: T1, DNA polymerase subunit gamma-1 (Homo sapiens, UniProt P54098); assay: Inhibition of human DNA polymerase gamma assessed as incorporation of [alpha-32P]dCTP up to 1mM preincubated for 30 mins by whatman DE81 paper binding assay
T1 sequence (P54098 whole entry): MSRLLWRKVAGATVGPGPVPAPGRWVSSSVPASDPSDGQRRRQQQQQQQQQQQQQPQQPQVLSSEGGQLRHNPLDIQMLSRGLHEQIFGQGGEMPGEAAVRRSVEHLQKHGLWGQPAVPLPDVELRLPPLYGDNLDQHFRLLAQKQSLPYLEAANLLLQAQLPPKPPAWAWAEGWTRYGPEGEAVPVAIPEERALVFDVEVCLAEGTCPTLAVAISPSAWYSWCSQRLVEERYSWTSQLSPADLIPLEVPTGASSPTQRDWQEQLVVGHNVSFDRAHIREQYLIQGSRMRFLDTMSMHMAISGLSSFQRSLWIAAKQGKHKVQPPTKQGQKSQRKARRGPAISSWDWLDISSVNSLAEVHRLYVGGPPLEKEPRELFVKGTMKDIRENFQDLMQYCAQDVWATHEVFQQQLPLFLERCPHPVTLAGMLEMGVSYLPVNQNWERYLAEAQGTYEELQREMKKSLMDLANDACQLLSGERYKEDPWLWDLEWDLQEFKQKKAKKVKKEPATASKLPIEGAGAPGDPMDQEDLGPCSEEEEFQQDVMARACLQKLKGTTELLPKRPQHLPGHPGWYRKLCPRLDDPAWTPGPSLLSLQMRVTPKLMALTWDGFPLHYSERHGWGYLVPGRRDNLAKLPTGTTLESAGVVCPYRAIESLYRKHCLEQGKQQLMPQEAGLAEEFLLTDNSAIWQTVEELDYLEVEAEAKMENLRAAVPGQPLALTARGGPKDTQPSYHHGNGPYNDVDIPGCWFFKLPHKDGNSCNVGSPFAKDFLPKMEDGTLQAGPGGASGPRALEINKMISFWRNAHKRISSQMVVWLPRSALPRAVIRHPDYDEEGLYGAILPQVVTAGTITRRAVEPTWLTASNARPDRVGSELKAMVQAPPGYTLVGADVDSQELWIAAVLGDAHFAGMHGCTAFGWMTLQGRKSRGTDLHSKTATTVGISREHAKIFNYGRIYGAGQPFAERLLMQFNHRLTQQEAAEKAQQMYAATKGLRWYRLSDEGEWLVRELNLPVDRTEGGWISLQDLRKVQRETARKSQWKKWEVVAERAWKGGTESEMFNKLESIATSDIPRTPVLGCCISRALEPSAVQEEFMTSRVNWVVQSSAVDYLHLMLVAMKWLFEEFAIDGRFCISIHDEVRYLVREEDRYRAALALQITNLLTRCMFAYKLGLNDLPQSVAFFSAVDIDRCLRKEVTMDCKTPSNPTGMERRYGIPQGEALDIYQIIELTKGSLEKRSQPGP
Procedure, shortened: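 Human DNA polymerase α (20 μg/ml) or γ (50 μg/ml) in 50 mM Tris pH 7.5, 50 mM NaCl, activated calf thymus DNA, 20 μM each dNTP, [α-32P]dCTP, 5 mM MgCl2. Nucleotide inhibitor up to 1 mM. 37°C, quenched with EDTA at 30 min. Product measured by DE81 paper binding; IC50 by nonlinear fit.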

[10] = biological target: DNA-directed RNA polymerase II subunit RPB1 (Homo sapiens, UniProt P24928); assay: Inhibition of human RNA polymerase 2 assessed as synthesis of RNA products at 500 uM
Procedure, shortened: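 In vitro transcription by HeLa nuclear extract from CMV immediate-early promoter DNA. Mix: 400 μM ATP, CTP and UTP, 16 μM GTP, [α-32P]GTP, 3 mM MgCl2, in 20 mM HEPES pH 7.9 buffer with KCl, EDTA, DTT and glycerol. Inhibitor up to 1 mM. 30°C for 60 min. RNA purified, run on 6% sequencing gel and quantified by phosphorimager.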

Structure (SMILES) | pEC50 (West Nile virus) | pEC50 (Hepatitis C virus [1]) | EC90 (Hepatitis C virus [1]) [µM] | CC50 [2] [µM] | pEC50 (Influenza A virus [3]) | pEC50 (Hepatitis C virus [4]) | EC90 (Hepatitis C virus [4]) [µM] | pEC50 [5] | pEC50 (Influenza A virus [6]) | EC90 (Hepatitis C virus [7]) [µM] | pIC50 [8] | pIC50 [9] | inhibition [10] [%]
CC(C)OC(=O)[C@H](C)NP(=O)(OC[C@H]1O[C@@H](n2ccc(=O)[nH]c2=O)[C@](C)(F)[C@@H]1O)Oc1ccccc1 (stereo partly drawn) | < 4.00 | 5.87 | 3.81 | > 100 | < 4.00 | 6.72 | 0.34 | < 4.00 | < 4.00 | 0.39 | – | – | –
C[C@@]1(F)[C@H](O)[C@@H](COP(=O)(O)OP(=O)(O)OP(=O)(O)O)O[C@H]1n1ccc(=O)[nH]c1=O [GS-461203] | – | – | – | – | – | – | – | – | – | – | 5.59 | < 3.00 | 85
